Test results taken from ChEMBL document CHEMBL3745659, “Synthesis and Characterization of 4,11-Diaminoanthra[2,3-b]furan-5,10-diones: Tumor Cell Apoptosis through tNOX-Modulated NAD(+)/NADH Ratio and SIRT1” (J Med Chem, 2015).
Activity calls are given as the source filed them. The calls are words filed in the database; no cut-off is given here.

Legend:
CCRF-CEM = test: Antiproliferative activity against human CEM cells after 72 hrs by MTT assay; type: functional, cell-based
HeLa = test: Antiproliferative activity against human HeLa cells after 72 hrs by MTT assay; type: functional, cell-based
[1] = Antiproliferative activity against human HCT116 cells after 72 hrs by MTT assay; type: functional, cell-based; conditions: HCT-116, 72 h
K562 [2] = test: Antiproliferative activity against human K562 cells after 72 hrs by MTT assay; type: functional, cell-based; conditions: K562, 72 h
[3] = Antiproliferative activity against human K562/4 cells after 72 hrs by MTT assay; type: functional, cell-based; conditions: K562/4, 72 h
[4] = target: T1, DNA topoisomerase 1 (Homo sapiens) (UniProt P11387); test: Inhibition of Top1 (unknown origin)-mediated relaxation of pBR322 DNA at 2.5 uM incubated for 30 mins by ethidium bromide staining-based gel electrophoresis assay
T1 sequence (whole entry): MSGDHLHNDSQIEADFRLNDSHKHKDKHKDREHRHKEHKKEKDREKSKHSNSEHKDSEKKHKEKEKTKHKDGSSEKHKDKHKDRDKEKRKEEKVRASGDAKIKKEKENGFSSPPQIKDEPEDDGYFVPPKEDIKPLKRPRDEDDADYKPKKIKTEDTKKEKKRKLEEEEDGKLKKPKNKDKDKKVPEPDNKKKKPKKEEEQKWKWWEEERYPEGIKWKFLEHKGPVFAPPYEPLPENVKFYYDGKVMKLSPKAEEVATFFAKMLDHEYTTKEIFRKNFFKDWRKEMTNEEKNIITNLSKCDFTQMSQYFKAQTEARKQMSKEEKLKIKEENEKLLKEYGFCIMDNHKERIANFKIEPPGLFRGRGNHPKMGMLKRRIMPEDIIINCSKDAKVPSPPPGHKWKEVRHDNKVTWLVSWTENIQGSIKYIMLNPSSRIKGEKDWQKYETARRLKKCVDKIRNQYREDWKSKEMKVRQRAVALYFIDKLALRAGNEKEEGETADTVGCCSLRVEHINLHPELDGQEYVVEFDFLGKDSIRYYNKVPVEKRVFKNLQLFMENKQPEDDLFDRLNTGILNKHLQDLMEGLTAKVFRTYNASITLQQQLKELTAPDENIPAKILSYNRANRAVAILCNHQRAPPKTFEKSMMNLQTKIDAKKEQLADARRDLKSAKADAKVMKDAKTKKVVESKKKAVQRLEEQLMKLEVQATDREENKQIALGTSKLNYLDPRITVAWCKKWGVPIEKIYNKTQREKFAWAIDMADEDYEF
How it was run: (§1)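 Supercoiled pBR322 plasmid treated with Top1 without drug or with compound at 0.5, 2.5 or 10 µM; camptothecin as reference; relaxation assessed by gel electrophoresis.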

[5] = target: T1, DNA topoisomerase 1 (Homo sapiens); test: Inhibition of Top1 (unknown origin)-mediated relaxation of pBR322 DNA at 0.5 uM incubated for 30 mins by ethidium bromide staining-based gel electrophoresis assay; how it was run: as §1
AGS [6] = test: Induction of apoptosis in human AGS cells after 24 hrs by annexin V-FITC staining-based flow cytometric analysis; type: functional, cell-based
How it was run: (§2)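 AGS cells exposed to compound for 24 h; Annexin V-FITC staining and flow cytometry used to give percentage of apoptotic cells; mean ± S.E. from at least three independent experiments.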

AGS [7] = test: Induction of apoptosis in human AGS cells assessed as necrotic cells at 5 uM after 24 hrs by annexin V-FITC staining-based flow cytometric analysis (Rvb=1.1%); type: functional
AGS [8] = test: Induction of apoptosis in human AGS cells assessed as necrotic cells at 10 uM after 24 hrs by annexin V-FITC staining-based flow cytometric analysis (Rvb=1.1%); type: functional
AGS [9] = test: Induction of apoptosis in human AGS cells assessed as late apoptotic cells at 5 uM after 24 hrs by annexin V-FITC staining-based flow cytometric analysis (Rvb=5.5%); type: functional; how it was run: as §2
AGS [10] = test: Induction of apoptosis in human AGS cells assessed as late apoptotic cells at 10 uM after 24 hrs by annexin V-FITC staining-based flow cytometric analysis (Rvb=5.5%); type: functional; how it was run: as §2
AGS [11] = test: Induction of apoptosis in human AGS cells assessed as early apoptotic cells at 5 uM after 24 hrs by annexin V-FITC staining-based flow cytometric analysis (Rvb=9.8%); type: functional; how it was run: as §2
AGS [12] = test: Induction of apoptosis in human AGS cells assessed as early apoptotic cells at 10 uM after 24 hrs by annexin V-FITC staining-based flow cytometric analysis (Rvb=9.8%); type: functional; how it was run: as §2
AGS [13] = test: Induction of apoptosis in human AGS cells assessed as viable cells at 5 uM after 24 hrs by annexin V-FITC staining-based flow cytometric analysis (Rvb=83.7%); type: functional; conditions: read-out: Activity; how it was run: as §2
AGS [14] = test: Induction of apoptosis in human AGS cells assessed as viable cells at 10 uM after 24 hrs by annexin V-FITC staining-based flow cytometric analysis (Rvb=83.7%); type: functional; conditions: read-out: Activity; how it was run: as §2
AGS [15] = test: Upregulation of phosphorylated p53 level in human AGS cells at 1 and 5 uM after 24 hrs by Western blot analysis; type: functional, cell-based
AGS [16] = test: Upregulation of total p53 level in human AGS cells at 1 and 5 uM after 24 hrs by Western blot analysis; type: cell-based
AGS [17] = test: Upregulation of caspase3-directed PARP cleavage in human AGS cells at 5 uM after 24 hrs by Western blot analysis; type: functional, cell-based
AGS [18] = test: Downregulation of Bid protein level in human AGS cells after 24 hrs by Western blot analysis; type: functional, cell-based
AGS [19] = test: Increase in intracellular NAD+/NADH ratio in human AGS cells at 5 uM incubated for 5 mins; type: functional, cell-based
K562 [20] = test: Resistance index, ratio of IC50 for human K562/4 cells to IC50 for human K562 cells; type: functional
[21] = target: T2, NAD-dependent protein deacetylase sirtuin-1 (Homo sapiens) (UniProt Q96EB6); test: Inhibition of human recombinant SIRT1 deacetylase activity using Arg-His-Lys-Lys(epsilon-acetyl)-AMC as substrate at 5 uM incubated for 45 mins by fluorescence analysis
T2 sequence (whole entry): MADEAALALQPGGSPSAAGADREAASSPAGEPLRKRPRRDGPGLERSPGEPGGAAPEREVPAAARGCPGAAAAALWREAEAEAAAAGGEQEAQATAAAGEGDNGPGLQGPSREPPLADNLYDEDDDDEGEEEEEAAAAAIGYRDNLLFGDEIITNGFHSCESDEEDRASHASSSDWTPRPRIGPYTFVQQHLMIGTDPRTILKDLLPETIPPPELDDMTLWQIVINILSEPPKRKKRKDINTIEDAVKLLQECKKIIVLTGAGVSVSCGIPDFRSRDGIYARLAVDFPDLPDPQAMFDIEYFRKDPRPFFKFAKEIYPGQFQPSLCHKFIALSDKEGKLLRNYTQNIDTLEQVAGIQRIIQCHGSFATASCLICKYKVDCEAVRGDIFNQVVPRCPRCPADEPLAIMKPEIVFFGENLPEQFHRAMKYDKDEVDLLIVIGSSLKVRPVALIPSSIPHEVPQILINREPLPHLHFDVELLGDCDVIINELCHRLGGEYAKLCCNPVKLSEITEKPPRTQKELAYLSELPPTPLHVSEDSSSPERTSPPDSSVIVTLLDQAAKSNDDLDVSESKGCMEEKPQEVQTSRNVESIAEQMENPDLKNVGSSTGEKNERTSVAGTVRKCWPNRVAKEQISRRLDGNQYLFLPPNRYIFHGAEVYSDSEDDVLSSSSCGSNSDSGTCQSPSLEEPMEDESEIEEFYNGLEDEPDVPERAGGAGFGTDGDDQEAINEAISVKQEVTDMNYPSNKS

AGS [22] = test: Upregulation of acetylated p53 level in human AGS cells at 1 and 5 uM after 24 hrs by Western blot analysis; type: functional, cell-based
AGS [23] = test: Downregulation of SIRT1 protein level in human AGS cells at 1 and 5 uM after 24 after 24 hrs by Western blot analysis; type: functional, cell-based
AGS [24] = test: Downregulation of tNOX protein level in human AGS cells at 1 and 5 uM after 24 hrs by Western blot analysis; type: functional, cell-based
L1210 = test: Antiproliferative activity against mouse L1210 cells after 72 hrs by MTT assay; conditions: L1210, 72 h
[25] = target: DNA topoisomerase 2-alpha (Homo sapiens) (UniProt P11388); test: Inhibition of Top2 (unknown origin)-mediated relaxation of pBR322 DNA at 0.1 to 2.5 uM incubated for 30 mins by ethidium bromide staining-based gel electrophoresis assay
DNA topoisomerase 2-alpha (Homo sapiens), sequence (P11388 whole entry): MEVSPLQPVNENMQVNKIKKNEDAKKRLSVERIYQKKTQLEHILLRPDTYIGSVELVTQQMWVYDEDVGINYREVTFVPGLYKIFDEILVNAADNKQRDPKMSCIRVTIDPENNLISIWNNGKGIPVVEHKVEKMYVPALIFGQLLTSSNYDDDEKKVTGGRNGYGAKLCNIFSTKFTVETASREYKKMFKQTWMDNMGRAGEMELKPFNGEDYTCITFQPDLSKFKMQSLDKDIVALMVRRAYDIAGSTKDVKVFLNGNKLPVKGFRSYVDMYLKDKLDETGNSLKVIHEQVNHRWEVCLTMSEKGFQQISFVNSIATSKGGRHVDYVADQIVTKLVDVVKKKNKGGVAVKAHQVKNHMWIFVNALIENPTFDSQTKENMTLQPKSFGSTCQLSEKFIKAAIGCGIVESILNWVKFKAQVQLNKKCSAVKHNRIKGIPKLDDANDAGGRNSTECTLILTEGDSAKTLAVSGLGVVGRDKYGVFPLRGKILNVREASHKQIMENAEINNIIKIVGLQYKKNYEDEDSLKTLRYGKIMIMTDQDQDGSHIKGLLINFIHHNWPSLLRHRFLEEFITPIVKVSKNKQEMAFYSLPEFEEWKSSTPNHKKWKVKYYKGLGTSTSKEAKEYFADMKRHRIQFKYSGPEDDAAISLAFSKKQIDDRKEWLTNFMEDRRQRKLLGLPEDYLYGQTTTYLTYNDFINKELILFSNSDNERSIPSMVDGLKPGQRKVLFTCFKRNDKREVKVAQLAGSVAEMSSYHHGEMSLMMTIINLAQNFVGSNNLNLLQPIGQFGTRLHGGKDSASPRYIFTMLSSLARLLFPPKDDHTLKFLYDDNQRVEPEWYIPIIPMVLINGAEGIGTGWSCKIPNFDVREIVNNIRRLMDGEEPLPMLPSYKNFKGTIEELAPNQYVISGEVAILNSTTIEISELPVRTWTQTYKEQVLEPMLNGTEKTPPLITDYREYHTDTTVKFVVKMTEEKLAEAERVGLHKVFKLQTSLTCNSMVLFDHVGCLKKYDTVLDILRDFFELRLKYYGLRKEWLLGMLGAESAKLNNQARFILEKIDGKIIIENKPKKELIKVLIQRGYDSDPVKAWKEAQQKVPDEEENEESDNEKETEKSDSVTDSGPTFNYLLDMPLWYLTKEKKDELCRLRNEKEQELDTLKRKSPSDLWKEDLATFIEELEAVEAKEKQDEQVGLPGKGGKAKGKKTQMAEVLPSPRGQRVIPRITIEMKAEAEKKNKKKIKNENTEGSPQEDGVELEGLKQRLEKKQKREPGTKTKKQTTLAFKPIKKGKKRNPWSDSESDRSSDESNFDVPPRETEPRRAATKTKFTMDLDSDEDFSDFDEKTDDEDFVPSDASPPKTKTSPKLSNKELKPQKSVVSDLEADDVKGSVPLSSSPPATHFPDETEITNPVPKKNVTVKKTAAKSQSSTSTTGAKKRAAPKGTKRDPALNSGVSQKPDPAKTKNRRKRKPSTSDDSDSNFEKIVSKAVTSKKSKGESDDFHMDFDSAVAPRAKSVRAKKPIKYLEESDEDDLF

IC50 (CCRF-CEM): 9.02 µM
IC50 (HeLa): 3.27 µM
IC50 (K562 [2]): 1.65 µM
inhibition [4]: Active
inhibition [5]: Active
Activity (AGS [16]): Not Active
inhibition [21]: inactive
IC50 (L1210): 5.54 µM
inhibition [25]: Active
SMILES: N=C(N)NCCNc1c2c(c(NCCNC(=N)N)c3occc13)C(=O)c1ccccc1C2=O
IC50 [1]: 1.02 µM
IC50 [3]: 6.53 µM
Activity (AGS [6]): inactive
Activity (AGS [7]): 1%
Activity (AGS [8]): 1.5%
Activity (AGS [9]): 4.2%
Activity (AGS [10]): 3%
Activity (AGS [11]): 8.6%
Activity (AGS [12]): 10.5%
viability at 5 µM (AGS [13]): 86.3%
viability at 10 µM (AGS [14]): 84.9%
Activity (AGS [15]): inactive
Activity (AGS [17]): inactive
Activity (AGS [18]): inactive
Activity (AGS [19]): Active
Ratio IC50 (K562 [20]): 3.98
Activity (AGS [22]): inactive
Activity (AGS [23]): inactive
Activity (AGS [24]): inactive
